Assay results: article PMC7931638 (Xenobiotica; the fate of foreign compounds in biological …, 2020)
Like-named read-outs stand apart in the source and are kept apart here.

Tests used:
[1] = Stability in dosed-feed formulations; assay type: physicochemical; conditions: up to 42 d, RE ≤ ± 10% of day 0 value
[2] = assay type: in vivo, mouse; conditions: male mice; for group mean daily body weight gain: 7 d; for average daily feed consumption: 7 d exposure; for survival: all exposure groups, 7 d via feed
[3] = assay type: in vivo, rat; conditions: male rats; for group mean daily body weight gain: 7 d; for average daily feed consumption: 7 d exposure; for survival: all exposure groups, 7 d via feed
[4] = in vivo; conditions: male, B6C3F1/N, mouse; for half-life: Free Elimination half-life
[5] = in vivo; conditions: male; for half-life: po, Free Elimination half-life
[6] = male rats, ref Waidyanatha et al., cited from earlier work
[7] = assay type: in vivo, rat; conditions: male rats, dose-normalized
In short: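 Male rats (272–308 g, 8–9 weeks), singly caged, received dosed feed ad libitum at 338, 1125 or 3750 ppm for 7 days. Control feed followed, with plasma sampled up to 24 h. Free and deconjugated total test compound were measured by LC-MS/MS. Cmax and AUC came from an extravascular model and were normalized to the daily dose (food consumption, concentration, body weight). Gavage values were taken from earlier single-dose work.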

[8] = Hsd:Sprague Dawley SD (rat), B6C3F1/N (mouse)
[9] = gavage 34 mg/kg vs feed 23.4 mg/kg
[10] = gavage 110 mg/kg vs feed 70.5 mg/kg
[11] = gavage 340 mg/kg vs feed 193 mg/kg

Compound | stability in feed formulations stored at refrigerated temperature [1] | group mean daily body weight gain ([2]; 338 ppm via feed) | average daily feed consumption ([2]; 338 ppm) | group mean daily body weight gain ([2]; 1125 ppm via feed) | average daily feed consumption ([2]; 1125 ppm) | survival [2] | group mean daily body weight gain ([3]; 338 ppm via feed) | average daily feed consumption ([3]; 338 ppm) | group mean daily body weight gain ([3]; 1125 ppm via feed) | average daily feed consumption ([3]; 1125 ppm) | survival [3] | Total plasma elimination half-lives, range over exposure concentrations [4] | half-life ([4]; po) | half-life ([5]; Hsd:Sprague Dawley SD, rat) | other results
O=S(=O)(c1ccc(O)cc1)c1ccc(O)cc1 [BPS, 4,4’-sulfonyldiphenol] | confirmed | 0.1 ± 0.4 g | 389 ± 85 g/kg bw/d | 0.1 ± 0.3 g | 381 ± 61 g/kg bw/d | All animals survived until the end of the study | 3.7 ± 4.4 g | 68 ± 2.5 g/kg bw/d | 3.7 ± 2.7 g | 68 ± 3.5 g/kg bw/d | All animals survived until the end of the study | 6.11 to 7.89 h | 6.11 h | 4.82 h | group mean daily body weight gain ([2]; 3375 ppm via feed): 0.1 ± 0.3 g; average daily feed consumption ([2]; 3375 ppm): 348 ± 131 g/kg bw/d; group mean daily body weight gain ([3]; 3375 ppm via feed): 2.6 ± 5.9 g; average daily feed consumption ([3]; 3375 ppm): 62 ± 5.1 g/kg bw/d; Free Elimination half-life ([4]; po): 6.82 h; Free and total Cmax, difference between rats and mice [5, 8]: ≤ 2 fold; Free and total plasma elimination half-lives, difference between rats and mice [5, 8]: ≤ 2 fold; Gavage Cmax/D ([6]; single gavage 34 mg/kg, 2020): 9.2 (ng/mL)/(mg/kg); Gavage Cmax/D ([6]; single gavage 340 mg/kg, 2020): 9.5 (ng/mL)/(mg/kg)
Oc1ccc(C(c2ccc(O)cc2)(C(F)(F)F)C(F)(F)F)cc1 [BPAF, 2,2-bis(4-hydroxyphenyl)perfluoropropane] | confirmed | 0.3 ± 0.5 g | 207 ± 68 g/kg bw/d | 0.1 ± 0.6 g | 211 ± 68 g/kg bw/d | All animals survived until the end of the study | 3.38 ± 3.37 g | 69.2 ± 5.8 g/kg bw/d | 2.12 ± 3.68 g | 61.0 ± 11.7 g/kg bw/d | All animals survived until the end of the study | 3.49 to 4.18 h | 6.66 h | 7.1 h | Ratio (Gavage/Feed) AUC [7, 9]: 2.3; Ratio (Gavage/Feed) Cmax [7, 9]: 3.9; Ratio (Gavage/Feed) AUC [7, 10]: 1.6; Ratio (Gavage/Feed) Cmax [7, 10]: 2.2; Ratio (Gavage/Feed) AUC [7, 11]: 3.7; Ratio (Gavage/Feed) Cmax [7, 11]: 4.9; group mean daily body weight gain ([2]; 3750 ppm via feed): 0.1 ± 0.7 g; feed consumption, fold higher than pre-study control food consumption ([2]; 3750 ppm, probably due to high spillage rate): 1.7 fold; group mean daily body weight gain ([3]; 3750 ppm via feed): −0.4 ± 2.3; average daily feed consumption ([3]; 3750 ppm): 51.5 ± 20.5 g/kg bw/d; Total plasma elimination half-lives, fold longer in rats compared to mice [5, 8]: 2-3 fold; Total Elimination half-life ([5]; Hsd:Sprague Dawley SD, rat): 13.3 h; Gavage AUC/D ([6]; single gavage 34 mg/kg, 2019): 11.7 (h*ng/mL)/(mg/kg); Gavage Cmax/D ([6]; single gavage 34 mg/kg, 2019): 1.79 (ng/mL)/(mg/kg); Gavage AUC/D ([6]; single gavage 110 mg/kg, 2019): 11.2 (h*ng/mL)/(mg/kg); Gavage Cmax/D ([6]; single gavage 110 mg/kg, 2019): 1.29 (ng/mL)/(mg/kg); Gavage AUC/D ([6]; single gavage 340 mg/kg, 2019): 14.2 (h*ng/mL)/(mg/kg); Gavage Cmax/D ([6]; single gavage 340 mg/kg, 2019): 1.62 (ng/mL)/(mg/kg)
